≈ marks a conversion by molar mass, not a printed value.
Key:
HCT-116 [1] = assay: Antitumor activity against human HCT116 cells xenografted in BALB-nu/nu mouse assessed as tumor growth inhibition at 30 mg/kg, po qd for 11 days measured twice per week relative to control; type: functional; conditions: HCT-116, 264 h, read-out: TGI
Summary of the method: (§1)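 HCT116 cells implanted subcutaneously in right flank of BALB-nu/nu mice; tumours allowed to establish before dosing. Sodium salt given orally once daily for 11 days (day 0 to day 10). Tumour size measured twice weekly; mean SD, n = 4.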

[2] = AUC (infinity) in rat at 10 mg/kg, po by LC-MS/MS analysis; type: ADME, organism-based; design: time infinity, dose 10 mg/kg, route oral; conditions: plasma
Summary of the method: (§2)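 Sodium salt dosed intravenously and orally in mouse (10/20 mg/kg), rat (5.0/10 mg/kg) and monkey (2.5/5.0 mg/kg iv/po), vehicle 5% DMSO/5% Cremophor EL/15% PEG400/15% HPCD/60% water. AUC_inf from oral dosing, t1/2 from iv dosing, clearance and oral bioavailability from paired iv/po data.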

HCT-116 [3] = assay: Antitumor activity against human HCT116 cells xenografted in BALB-nu/nu mouse administered orally qd for 11 days; type: functional; conditions: HCT-116, po, 264 h; summary of the method: as §1
[4] = AUC (infinity) in cynomolgus monkey at 5 mg/kg, po by LC-MS/MS analysis; type: ADME, organism-based, Macaca fascicularis; design: dose 5 mg/kg, route oral, time infinity; conditions: plasma; summary of the method: as §2
[5] = Oral bioavailability in rat at 10 mg/kg by LC-MS/MS analysis; type: ADME, organism-based; conditions: in vivo; summary of the method: as §2
[6] = Half life in BALB-nu/nu mouse at 10 mg/kg, iv by LC-MS/MS analysis; type: ADME, organism-based; design: dose 10 mg/kg, route intravenous; conditions: in vivo; summary of the method: as §2
[7] = Half life in rat at 5 mg/kg, iv by LC-MS/MS analysis; type: ADME, organism-based; design: dose 5 mg/kg, route intravenous; conditions: in vivo; summary of the method: as §2
[8] = Clearance in BALB-nu/nu mouse at 10 mg/kg, iv and 20 mg/kg, po by LC-MS/MS analysis; type: ADME, organism-based; conditions: in vivo; summary of the method: as §2
[9] = Half life in cynomolgus monkey at 2.5 mg/kg, iv by LC-MS/MS analysis; conditions: in vivo
[10] = Oral bioavailability in cynomolgus monkey at 5 mg/kg by LC-MS/MS analysis; type: ADME, organism-based, Macaca fascicularis; conditions: in vivo; summary of the method: as §2
[11] = Clearance in cynomolgus monkey at 2.5 mg/kg, iv and 5 mg/kg, po by LC-MS/MS analysis; type: ADME, organism-based, Macaca fascicularis; conditions: in vivo; summary of the method: as §2
Mus musculus = assay: Toxicity in BALB nu/nu mouse xenografted with human HCT116 cells assessed as body weight change at 0.3 mg/kg to 30 mg/kg, po qd for 11 days measured twice per week; type: organism-based, HCT-116; conditions: in vivo, 264 h
[12] = AUC (infinity) in BALB-nu/nu mouse at 20 mg/kg, po by LC-MS/MS analysis; type: ADME, organism-based; design: time infinity, dose 20 mg/kg, route oral; conditions: plasma; summary of the method: as §2
[13] = Oral bioavailability in BALB-nu/nu mouse at 20 mg/kg by LC-MS/MS analysis; type: ADME, organism-based; conditions: in vivo; summary of the method: as §2
[14] = Clearance in rat at 5 mg/kg, iv and 10 mg/kg, po by LC-MS/MS analysis; type: ADME, organism-based; conditions: in vivo; summary of the method: as §2
[15] = AUC (0 to 24 hrs) in BALB-nu/nu mouse at 100 mg/kg, po by LC-MS/MS analysis; type: ADME, organism-based; design: time < 24 hr, dose 100 mg/kg, route oral; conditions: plasma
Summary of the method: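 Mice received a single oral dose of 100 mg/kg, formulated as a solution in 5% DMSO, 5% Cremophor EL, 15% PEG400, 15% HPCD and 60% water. Plasma exposure was evaluated over 24 h.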

[16] = AUC (0 to 24 hrs) in BALB-nu/nu mouse at 50 mg/kg, po by LC-MS/MS analysis; type: ADME, organism-based; design: time < 24 hr, dose 50 mg/kg, route oral; conditions: plasma
[17] = Permeability of the compound at pH 6.5 by PAMPA; type: ADME; conditions: read-out: permeability
[18] = molecular target: RAF proto-oncogene serine/threonine-protein kinase (Homo sapiens, UniProt P04049); assay: Inhibition of C-Raf (unknown origin) assessed as phosphorylation of MEK1 after 45 mins by TR-FRET assay
Chain of RAF proto-oncogene serine/threonine-protein kinase (P04049 whole entry): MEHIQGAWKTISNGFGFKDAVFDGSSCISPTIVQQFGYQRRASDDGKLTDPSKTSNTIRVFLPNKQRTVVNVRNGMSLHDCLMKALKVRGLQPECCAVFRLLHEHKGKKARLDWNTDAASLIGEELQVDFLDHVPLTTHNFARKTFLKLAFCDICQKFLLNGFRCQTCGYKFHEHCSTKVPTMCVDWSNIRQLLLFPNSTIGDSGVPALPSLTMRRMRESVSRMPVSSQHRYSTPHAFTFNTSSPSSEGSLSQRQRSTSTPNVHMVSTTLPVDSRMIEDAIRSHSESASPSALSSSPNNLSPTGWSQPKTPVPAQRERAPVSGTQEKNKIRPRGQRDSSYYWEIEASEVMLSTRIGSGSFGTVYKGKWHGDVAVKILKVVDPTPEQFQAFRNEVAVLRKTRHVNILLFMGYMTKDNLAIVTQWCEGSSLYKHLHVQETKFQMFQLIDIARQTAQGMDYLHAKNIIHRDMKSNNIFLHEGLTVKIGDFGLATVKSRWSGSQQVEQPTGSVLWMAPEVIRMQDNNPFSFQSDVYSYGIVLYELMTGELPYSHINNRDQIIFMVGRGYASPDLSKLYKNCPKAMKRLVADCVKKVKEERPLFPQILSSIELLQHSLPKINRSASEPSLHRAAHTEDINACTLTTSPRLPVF

[19] = Solubility of the compound in fasted state simulated intestinal fluid measured after overnight incubation by UV-HPLC analysis; type: ADME
Liver microsome = assay: Clearance in human liver microsomes at 5 uM by LC-MS/MS analysis; type: ADME
[20] = molecular target: Dual specificity mitogen-activated protein kinase kinase 1 (Homo sapiens, UniProt Q02750); assay: Inhibition of MEK1 (unknown origin) assessed as phosphorylation of Erk2 preincubated for 30 mins followed by FAM-Erktide addition measured after 60 mins by IMAP fluorescence polarization assay
Chain of Dual specificity mitogen-activated protein kinase kinase 1 (Q02750 whole entry): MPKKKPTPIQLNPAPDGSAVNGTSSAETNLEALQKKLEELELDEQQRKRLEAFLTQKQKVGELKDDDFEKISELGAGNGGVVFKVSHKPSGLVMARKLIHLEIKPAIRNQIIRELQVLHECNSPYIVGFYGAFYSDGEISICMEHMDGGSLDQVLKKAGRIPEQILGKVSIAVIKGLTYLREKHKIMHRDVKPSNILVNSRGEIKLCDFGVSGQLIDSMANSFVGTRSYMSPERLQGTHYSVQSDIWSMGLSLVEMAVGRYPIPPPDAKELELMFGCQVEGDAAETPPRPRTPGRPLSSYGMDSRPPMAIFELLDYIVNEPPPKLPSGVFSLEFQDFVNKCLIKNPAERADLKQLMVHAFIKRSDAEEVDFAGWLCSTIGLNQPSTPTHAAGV

HCT-116 [21] = assay: Antiproliferative activity against human HCT116 cells assessed as cell viability after 96 hrs by cell counting kit-8 assay; type: functional, cell-based; conditions: HCT-116, 96 h
[22] = Oral bioavailability in mouse; type: ADME, organism-based; conditions: in vivo
Summary of the method: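 Mice received the sodium salt at 10 mg/kg iv and 20 mg/kg po, in a vehicle of 5% DMSO/5% Cremophor EL/15% PEG400/15% HPCD/60% water. Bioavailability was derived from the iv and po exposure.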

hERG (KCNH2) = hERG (KCNH2) (Homo sapiens, UniProt Q12809); assay: Inhibition of human ERG expressed in CHO cells at 10 uM by patch clamp assay relative to control; type: cell-based; conditions: CHO cells expressing human ERG
Chain of hERG (KCNH2) (Q12809 whole entry): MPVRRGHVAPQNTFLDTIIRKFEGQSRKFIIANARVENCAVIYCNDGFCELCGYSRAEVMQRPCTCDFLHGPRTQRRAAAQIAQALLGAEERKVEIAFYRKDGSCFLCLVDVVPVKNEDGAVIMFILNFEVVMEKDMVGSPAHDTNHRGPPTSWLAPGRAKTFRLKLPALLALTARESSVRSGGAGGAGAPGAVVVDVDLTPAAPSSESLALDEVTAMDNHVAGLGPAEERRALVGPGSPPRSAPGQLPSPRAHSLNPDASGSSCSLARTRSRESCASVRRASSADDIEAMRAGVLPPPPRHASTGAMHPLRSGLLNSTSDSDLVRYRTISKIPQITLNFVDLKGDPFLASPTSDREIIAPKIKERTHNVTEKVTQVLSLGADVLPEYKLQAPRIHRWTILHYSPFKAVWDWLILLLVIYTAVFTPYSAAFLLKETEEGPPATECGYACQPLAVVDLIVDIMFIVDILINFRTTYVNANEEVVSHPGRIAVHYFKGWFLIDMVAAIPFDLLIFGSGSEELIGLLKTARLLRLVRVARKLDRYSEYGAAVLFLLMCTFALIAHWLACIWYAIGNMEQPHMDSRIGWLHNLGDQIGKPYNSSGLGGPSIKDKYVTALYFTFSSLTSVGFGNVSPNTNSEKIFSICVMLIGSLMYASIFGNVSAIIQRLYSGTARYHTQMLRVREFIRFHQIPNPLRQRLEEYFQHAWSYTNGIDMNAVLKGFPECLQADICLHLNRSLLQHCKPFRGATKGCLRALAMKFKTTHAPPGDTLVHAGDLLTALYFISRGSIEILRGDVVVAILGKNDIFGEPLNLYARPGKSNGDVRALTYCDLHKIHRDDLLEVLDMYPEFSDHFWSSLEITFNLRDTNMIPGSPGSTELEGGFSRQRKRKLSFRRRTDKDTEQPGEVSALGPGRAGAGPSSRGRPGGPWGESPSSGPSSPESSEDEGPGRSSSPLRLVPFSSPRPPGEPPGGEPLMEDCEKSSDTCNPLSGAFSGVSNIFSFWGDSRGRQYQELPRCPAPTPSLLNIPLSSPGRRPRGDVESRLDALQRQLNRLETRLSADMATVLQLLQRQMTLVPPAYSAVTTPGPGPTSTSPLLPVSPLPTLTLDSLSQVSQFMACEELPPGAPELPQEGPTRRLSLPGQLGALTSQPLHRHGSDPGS

Structure (SMILES)	AUC(0-t) at 24 h [15]	Papp [17]	IC50 [18]	solubility [19]	CLH (Liver microsome)	IC50 [20]	IC50 (HCT-116 [21])	further results
CNS(=O)(=O)[N-]c1cccc(Cc2c(C)c3ccc(Oc4ncccn4)cc3oc2=O)c1F.[Na+]								inhibition in vivo at 30 mg/kg (HCT-116 [1]): 119%; AUC(0-inf) [2]: 43 µM·h; ED50 (HCT-116 [3]): 1.4 mg/kg; AUC(0-inf) [4]: 108 µM·h; bioavailability [5]: 84%; half-life [6]: 4.8 h; half-life [7]: 1.3 h; clearance [8]: 6.8 mL/min/kg; half-life [9]: 2.9 h; bioavailability [10]: 59%; clearance [11]: 0.9 mL/min/kg; Activity (Mus musculus): Non-toxic; AUC(0-inf) [12]: 75 µM·h; bioavailability [13]: 75%; clearance [14]: 6.6 mL/min/kg
CNS(=O)(=O)[N-]c1cccc(Cc2c(C)c3ccc(Oc4nccs4)cc3oc2=O)c1F.[Na+]	366 µM·h							
CNS(=O)(=O)[N-]c1cccc(Cc2c(C)c3ccc(Oc4nccs4)cc3oc2=O)c1.[Na+]	190 µM·h							
CNS(=O)(=O)[N-]c1cccc(Cc2c(C)c3ccc(OC(=O)N(C)C)cc3oc2=O)c1F.[Na+]	70 µM·h							
CNS(=O)(=O)[N-]c1cccc(Cc2c(C)c3ccc(OC(=O)N(C)C)cc3oc2=O)c1.[Na+]	78 µM·h							
Cc1c(Cc2cccc([N-]S(N)(=O)=O)c2)c(=O)oc2cc(OC(=O)N(C)C)ccc12.[Na+]	104 µM·h							
Cc1c(Cc2cccc([N-]S(N)(=O)=O)c2F)c(=O)oc2cc(OC(=O)N(C)C)ccc12.[Na+]								AUC(0-t) at 24 h [16]: 40 µM·h
CNS(=O)(=O)Nc1cccc(Cc2c(C)c3ccc(Oc4nccs4)cc3oc2=O)c1F		3 ×10⁻⁶ cm/s	63 nM	15 µg/mL (≈ 31.5 µM)	9 µL/min/mg	26 nM	11 nM	
CNS(=O)(=O)Nc1cccc(Cc2c(C)c3ccc(Oc4ncccn4)cc3oc2=O)c1C			3600 nM	< 4 µg/mL		4200 nM	330 nM	
CNS(=O)(=O)Nc1cccc(Cc2c(C)c3cc(I)c(OC(=O)N(C)C)cc3oc2=O)c1	16 µM·h		25 nM	8 µg/mL (≈ 14 µM)	33 µL/min/mg	5 nM	8 nM	
CNS(=O)(=O)Nc1cccc(Cc2c(C)c3cc(C)c(OC(=O)N(C)C)cc3oc2=O)c1	18 µM·h		78 nM	11 µg/mL (≈ 23.9 µM)	17 µL/min/mg	29 nM	22 nM	
C#Cc1cc2c(C)c(Cc3cccc(NS(=O)(=O)NC)c3)c(=O)oc2cc1OC(=O)N(C)C			70 nM	21 µg/mL (≈ 44.7 µM)		100 nM	140 nM	
CNS(=O)(=O)Nc1cccc(Cc2c(C)c3cc(C#N)c(OC(=O)N(C)C)cc3oc2=O)c1	39 µM·h		55 nM	40 µg/mL (≈ 85 µM)	15 µL/min/mg	85 nM	24 nM	
Cc1c(Cc2cccc(NS(N)(=O)=O)c2)c(=O)oc2cc(OC(=O)N(C)C)ccc12		6 ×10⁻⁶ cm/s	530 nM	32 µg/mL (≈ 74.2 µM)	6 µL/min/mg	230 nM	95 nM	bioavailability [22]: 62%
Cc1c(Cc2cc(NS(N)(=O)=O)ccc2F)c(=O)oc2cc(OC(=O)N(C)C)ccc12	176 µM·h	5 ×10⁻⁶ cm/s	830 nM	9 µg/mL (≈ 20 µM)	6 µL/min/mg	940 nM	950 nM	
Cc1c(Cc2ccc(F)c(NS(N)(=O)=O)c2)c(=O)oc2cc(OC(=O)N(C)C)ccc12		6 ×10⁻⁶ cm/s	1100 nM	37 µg/mL (≈ 82.3 µM)	6 µL/min/mg	44 nM	610 nM	
Cc1c(Cc2cccc(NS(N)(=O)=O)c2F)c(=O)oc2cc(OC(=O)N(C)C)ccc12		6 ×10⁻⁶ cm/s	13 nM	273 µg/mL (≈ 607 µM)	6 µL/min/mg	53 nM	18 nM	
Cc1c(Cc2cccc(NS(N)(=O)=O)c2)c(=O)oc2cc(OC(=O)N(C)C)c(F)cc12		5 ×10⁻⁶ cm/s	180 nM	114 µg/mL (≈ 254 µM)	6 µL/min/mg	110 nM	87 nM	AUC(0-t) at 24 h [16]: 61 µM·h
Cc1c(Cc2cccc(NS(N)(=O)=O)c2)c(=O)oc2c(F)c(OC(=O)N(C)C)ccc12			120 nM			240 nM	140 nM	
CN(C)C(=O)Oc1ccc2c(CF)c(Cc3cccc(NS(N)(=O)=O)c3)c(=O)oc2c1	84 µM·h	4 ×10⁻⁶ cm/s	220 nM	14 µg/mL (≈ 31.1 µM)	7 µL/min/mg	60 nM	200 nM	
CNS(=O)(=O)Nc1cccc(Cc2c(C)c3ccc(OC(=O)N(C)C)cc3oc2=O)c1		6 ×10⁻⁶ cm/s	300 nM	32 µg/mL (≈ 71.8 µM)	20 µL/min/mg	110 nM	24 nM	
CNS(=O)(=O)Nc1ccc(F)c(Cc2c(C)c3ccc(OC(=O)N(C)C)cc3oc2=O)c1	75 µM·h	5 ×10⁻⁶ cm/s	2400 nM	51 µg/mL (≈ 110 µM)	22 µL/min/mg	2900 nM	550 nM	
CNS(=O)(=O)Nc1cccc(Cc2c(C)c3ccc(OC(=O)N(C)C)cc3oc2=O)c1F		5 ×10⁻⁶ cm/s	8 nM	81 µg/mL (≈ 175 µM)	13 µL/min/mg	38 nM	9 nM	
CNS(=O)(=O)Nc1cccc(Cc2c(C)c3cc(F)c(OC(=O)N(C)C)cc3oc2=O)c1	99 µM·h	5 ×10⁻⁶ cm/s		55 µg/mL (≈ 119 µM)	13 µL/min/mg	64 nM	22 nM	
CNS(=O)(=O)Nc1cccc(Cc2c(CF)c3ccc(OC(=O)N(C)C)cc3oc2=O)c1	86 µM·h	4 ×10⁻⁶ cm/s	120 nM	72 µg/mL (≈ 155 µM)	22 µL/min/mg	66 nM	30 nM	
CNS(=O)(=O)Nc1cccc(Cc2c(C)c3ccc(Oc4ncccn4)cc3oc2=O)c1	223 µM·h	6 ×10⁻⁶ cm/s	> 10000 nM	29 µg/mL (≈ 64.1 µM)	20 µL/min/mg	810 nM	190 nM	
CNS(=O)(=O)Nc1cccc(Cc2c(C)c3ccc(Oc4ncccn4)cc3oc2=O)c1F	425 µM·h	6 ×10⁻⁶ cm/s	23 nM	13 µg/mL (≈ 27.6 µM)	7 µL/min/mg	97 nM	17 nM	inhibition at 10 µM (hERG (KCNH2)): 25%
CNS(=O)(=O)Nc1cccc(Cc2c(C)c3ccc(Oc4nccs4)cc3oc2=O)c1		2 ×10⁻⁶ cm/s	1500 nM	9 µg/mL (≈ 19.7 µM)	24 µL/min/mg	59 nM	160 nM	

Source: ChEMBL document CHEMBL3091288, “Fluorine Scanning by Nonselective Fluorination: Enhancing Raf/MEK Inhibition while Keeping Physicochemical Properties” (ACS Med Chem Lett, 2013)
